Test results taken from ChEMBL document CHEMBL1121968, “Phospholipid-nucleoside conjugates. 3. Syntheses and preliminary biological evaluation of 1-beta-D-arabinofuranosylcytosine 5'-monophosphate-L-1,2-dipalmitin and selected 1-beta-D-arabinofuranosylcytosine 5-diphosphate-L-1,2-diacylglycerols” (1982).

Key:
MPC-11 [1] = assay: In vitro antiproliferative activity was measured in mouse myeloma MPC-11 cell line; assay type: functional; conditions: read-out: ED50 (the source's name)
MPC-11 [2] = assay: In vitro lethal dose was measured in mouse myeloma MPC-11 cell line; assay type: functional; conditions: read-out: LD50 (the source's name)
Mus musculus [3] = assay: Percent increase in life span calculated as (T/C-1)X100 at a dose of 10 mg/kg/day *5; assay type: functional
Summary of the method: (§1)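 C3D2F1/J mice (groups of six, av wt 25 g) were inoculated ip with 1×10^6 L1210 lymphoid leukemia cells. Dosing started 24 h after implantation and continued daily through day 5. Read-outs were median survival time of treated versus controls (T/C, 24 controls), %ILS = (T/C − 1)×100, 30-day survivors, and weight change on day 8.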

Mus musculus [4] = assay: Percent increase in life span calculated as (T/C-1)X100 at a dose of 20 mg/kg/day X5; assay type: functional; summary of the method: as §1
Mus musculus [5] = assay: Percent increase in life span calculated as (T/C-1)X100 at a dose of 40 mg/kg/day X5; assay type: functional; summary of the method: as §1
Mus musculus [6] = assay: Percent increase in life span calculated as (T/C-1)X100 at a dose of 60 mg/kg/day X5; assay type: functional; summary of the method: as §1
Mus musculus [7] = assay: Median survival time expressed as (T/C) was measured at dose of 60 mg/kg/day x5; 8.5/8.0; assay type: functional; summary of the method: as §1
Mus musculus [8] = assay: Change in weight of mouse on day 8 was measured in L1210 lymphoid leukemia inoculated mice after ip administration at dose of 10 mg/kg/day *5; assay type: functional; conditions: route intraperitoneal
Summary of the method: (§2)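 C3D2F1/J mice, groups of six, average weight 25 g, were inoculated ip with 1×10^6 L1210 lymphoid leukemia cells following NCI protocol. Dosing was ip, daily, starting 24 h after tumor implantation and continuing through day 5. Body-weight change in g/mouse was recorded on day 8. Pooled controls were 24 mice.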

Mus musculus [9] = assay: Change in weight of mouse on day 8 was measured in L1210 lymphoid leukemia inoculated mice after ip administration at dose of 20 mg/kg/day X5; assay type: functional; conditions: route intraperitoneal; summary of the method: as §2
Mus musculus [10] = assay: Change in weight of mouse on day 8 was measured in L1210 lymphoid leukemia inoculated mice after ip administration at dose of 40 mg/kg/day X5; assay type: functional; conditions: route intraperitoneal; summary of the method: as §2
Mus musculus [11] = assay: Median survival time expressed as (T/C) was measured at dose of 10 mg/kg/day *5; 14.0/7.5; assay type: functional; summary of the method: as §1
Mus musculus [12] = assay: Median survival time expressed as (T/C) was measured at dose of 20 mg/kg/day X5; 18.0/7.5; assay type: functional; summary of the method: as §1
Mus musculus [13] = assay: Median survival time expressed as (T/C) was measured at dose of 40 mg/kg/day X5; 19.0/7.5; assay type: functional; summary of the method: as §1
Mus musculus [14] = assay: Change in weight of mouse on day 8 was measured in L1210 lymphoid leukemia inoculated mice after ip administration at dose of 60 mg/kg/day X5; assay type: functional; conditions: route intraperitoneal; summary of the method: as §2
Mus musculus [15] = species: Mus musculus; assay: Number of mice survived after 30 days; assay type: functional; summary of the method: as §1
[16] = In vitro antiproliferative activity was measured in mouse L1210 lymphoid leukemia cell line; conditions: read-out: ED50 (the source's name)
Mus musculus [17] = assay: Percent increase in life span calculated as (T/C-1)X100 at a dose of 25 mg/kg/day X5; assay type: functional; summary of the method: as §1
Mus musculus [18] = assay: Median survival time expressed as (T/C) was measured at dose of 40 mg/kg/day X5; 24.5/8.5; assay type: functional; summary of the method: as §1
Mus musculus [19] = assay: Change in weight of mouse on day 8 was measured in L1210 lymphoid leukemia inoculated mice after ip administration at dose of 25 mg/kg/day X5; assay type: functional; conditions: route intraperitoneal; summary of the method: as §2
Mus musculus [20] = assay: Median survival time expressed as (T/C) was measured at dose of 25 mg/kg/day X5; 20.0/7.0
Mus musculus [21] = assay: Median survival time expressed as (T/C) was measured at dose of 10 mg/kg/day *5; 15.0/7.5; assay type: functional; summary of the method: as §1
Mus musculus [22] = assay: Median survival time expressed as (T/C) was measured at dose of 40 mg/kg/day X5; 20.0/7.5; assay type: functional; summary of the method: as §1
Mus musculus [23] = assay: Median survival time expressed as (T/C) was measured at dose of 10 mg/kg/day *5; assay type: functional; summary of the method: as §1
Mus musculus [24] = assay: Median survival time expressed as (T/C) was measured at dose of 20 mg/kg/day X5; assay type: functional; summary of the method: as §1
Mus musculus [25] = assay: Median survival time expressed as (T/C) was measured at dose of 40 mg/kg/day X5; assay type: functional; summary of the method: as §1
Mus musculus [26] = assay: Change in weight of mouse on day 8 was measured in L1210 lymphoid leukemia inoculated mice after ip administration at dose of 50 mg/kg/day X5; assay type: functional; conditions: route intraperitoneal; summary of the method: as §2
Mus musculus [27] = assay: Median survival time expressed as (T/C) was measured at dose of 50 mg/kg/day *5; 14.0/8.0

| Structure (SMILES) | EC50 (MPC-11 [1]) [µM] | CC50 (MPC-11 [2]) [µM] | ILS at 10 mg/kg/day (Mus musculus [3]) [%] | ILS at 20 mg/kg/day (Mus musculus [4]) [%] | ILS at 40 mg/kg/day (Mus musculus [5]) [%] | Weight change (Mus musculus [8]) [g mouse-1] | Weight change (Mus musculus [9]) [g mouse-1] | Weight change (Mus musculus [10]) [g mouse-1] | T/C (Mus musculus [12]) [days] | Survivors (Mus musculus [15]) | EC50 [16] [µM] | also measured |
| --- | --- | --- | --- | --- | --- | --- | --- | --- | --- | --- | --- | --- |
| CCCCCCCCCCCCCC(=O)OC[C@H](COP(=O)(O)OP(=O)(O)OC[C@H]1O[C@@H](n2ccc(N)nc2=O)[C@@H](O)[C@@H]1O)OC(=O)CCCCCCCCCCCCC | 15 | 15.2 | 87 | 140 | 153 | 1.8 | 1.15 | 0.1 | 18 | 0 | 16 | ILS at 60 mg/kg/day (Mus musculus [6]): 6%; T/C (Mus musculus [7]): 8.5 days; T/C (Mus musculus [11]): 14 days; T/C (Mus musculus [13]): 19 days; Weight change (Mus musculus [14]): -4.6 g mouse-1 |
| CCCCCCCCCCCCCCCC(=O)OC[C@H](COP(=O)(O)OP(=O)(O)OC[C@H]1O[C@@H](n2ccc(N)nc2=O)[C@@H](O)[C@@H]1O)OC(=O)CCCCCCCCCCCCCCC | 65 | 68.5 | – | – | 188 | – | – | -1.8 | – | 1 | 9.6 | ILS at 25 mg/kg/day (Mus musculus [17]): 186%; T/C (Mus musculus [18]): 24.5 days; Weight change (Mus musculus [19]): 1.57 g mouse-1; T/C (Mus musculus [20]): 20 days |
| CCCCCCCCCCCCCCCCCC(=O)OC[C@H](COP(=O)(O)OP(=O)(O)OC[C@H]1O[C@@H](n2ccc(N)nc2=O)[C@@H](O)[C@@H]1O)OC(=O)CCCCCCCCCCCCCCCCC | 195 | 164 | 100 | 140 | 167 | 1.2 | 1.1 | -0.4 | 18 | 0 | 20 | T/C (Mus musculus [21]): 15 days; T/C (Mus musculus [22]): 20 days |
| Nc1ccn([C@@H]2O[C@H](CO)[C@@H](O)[C@@H]2O)c(=O)n1 [CYTARABINE] | 0.99 | 1.91 | 53 | 65 | 65 | 0.8 | 0.5 | 0.6 | – | 0 | 0.1 | T/C (Mus musculus [23]): 13 days; T/C (Mus musculus [24]): 14 days; T/C (Mus musculus [25]): 14 days |
| CCCCCCCCCCCCCCCC(=O)OC[C@H](COP(=O)(O)OC[C@H]1O[C@@H](n2ccc(N)nc2=O)[C@@H](O)[C@@H]1O)OC(=O)CCCCCCCCCCCCCCC | – | – | – | – | – | – | – | – | – | 0 | 13.4 | Weight change (Mus musculus [26]): 1.7 g mouse-1; T/C (Mus musculus [27]): 14 days |
